In ChEMBL document CHEMBL1817649, “Structure-guided design and synthesis of P1' position 1-phenylcycloalkylamine-derived pentapeptidic BACE1 inhibitors” (Bioorg Med Chem, 2011):

Tests used:
Beta-secretase 1 [1] = target: T1, Beta-secretase 1 (Homo sapiens, UniProt P56817); experiment: Inhibition of human recombinant BACE1 at 2 uM by FRET assay
How it was run: (§1)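 Single-point screen of BACE1 inhibition, run first at the higher concentration and then at the lower one. Read-out is percent inhibition.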

Beta-secretase 1 [2] = target: T1, Beta-secretase 1; experiment: Inhibition of human recombinant BACE1 at 0.2 uM by FRET assay; how it was run: as §1
Beta-secretase 1 [3] = target: T1, Beta-secretase 1; experiment: Inhibition of human recombinant BACE1 by FRET assay

T1 sequence (P56817 whole entry): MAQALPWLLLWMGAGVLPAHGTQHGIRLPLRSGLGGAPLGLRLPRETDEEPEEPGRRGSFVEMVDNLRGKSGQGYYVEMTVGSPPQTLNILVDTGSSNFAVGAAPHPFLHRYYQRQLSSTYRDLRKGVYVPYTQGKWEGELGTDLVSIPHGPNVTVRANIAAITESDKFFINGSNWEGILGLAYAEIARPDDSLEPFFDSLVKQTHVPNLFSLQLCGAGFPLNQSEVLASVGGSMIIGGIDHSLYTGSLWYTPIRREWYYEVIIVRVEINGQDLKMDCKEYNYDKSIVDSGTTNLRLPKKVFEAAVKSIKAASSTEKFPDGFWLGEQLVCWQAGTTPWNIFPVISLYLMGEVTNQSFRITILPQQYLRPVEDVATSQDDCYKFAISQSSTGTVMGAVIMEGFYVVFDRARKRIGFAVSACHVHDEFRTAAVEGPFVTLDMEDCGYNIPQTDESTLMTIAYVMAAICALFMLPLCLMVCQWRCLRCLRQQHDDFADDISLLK

Compound | inhibition (Beta-secretase 1 [1]) [%] | inhibition (Beta-secretase 1 [2]) [%] | IC50 (Beta-secretase 1 [3]) [nM]
CC(C)C[C@H](NC(=O)[C@@H](NC(=O)[C@@H](N)CNC(=O)c1cc(O)ccc1O)C(C)C)C(=O)N[C@@H](Cc1ccccc1)[C@@H](O)C(=O)NC1(c2ccccc2)CCN(Cc2ccccc2)CC1 | 59 | – | –
CC(C)C[C@H](NC(=O)[C@@H](NC(=O)[C@@H](N)CNC(=O)c1[nH]c(=O)[nH]c(=O)c1F)C(C)C)C(=O)N[C@@H](Cc1ccccc1)[C@@H](O)C(=O)N[C@H](C)c1ccccc1 | 98 | 81 | 34.8
CC(C)C[C@H](NC(=O)[C@@H](NC(=O)[C@@H](N)CNC(=O)c1[nH]c(=O)[nH]c(=O)c1F)C(C)C)C(=O)N[C@@H](Cc1ccccc1)[C@@H](O)C(=O)NC1(c2ccccc2)CCCCC1 | 98 | 85 | 24.8
CC(C)[C@H](NC(=O)[C@@H](N)CNC(=O)c1[nH]c(=O)[nH]c(=O)c1F)C(=O)N[C@@H](CC1CCCCC1)C(=O)N[C@@H](Cc1ccccc1)[C@@H](O)C(=O)NC1(c2ccccc2)CCN(Cc2ccccc2)CC1 | 95 | 64 | –
CC(C)[C@H](NC(=O)[C@@H](N)CNC(=O)c1[nH]c(=O)[nH]c(=O)c1F)C(=O)N[C@@H](CC1CCCCC1)C(=O)N[C@@H](Cc1ccccc1)[C@@H](O)C(=O)N[C@H](C)c1ccccc1 | 98 | 79 | 39.6
CC(C)C[C@H](NC(=O)[C@@H](NC(=O)[C@@H](N)CNC(=O)c1cc(O)ccc1O)C(C)C)C(=O)N[C@@H](Cc1ccccc1)[C@@H](O)C(=O)NC(C)(C)c1ccccc1 | 88 | 44 | –
CC(C)[C@H](NC(=O)[C@@H](N)CNC(=O)c1cc(O)ccc1O)C(=O)N[C@@H](CC1CCCCC1)C(=O)N[C@@H](Cc1ccccc1)[C@@H](O)C(=O)NC(C)(C)c1ccccc1 | 89 | 49 | –
CC(C)C[C@H](NC(=O)[C@@H](NC(=O)[C@@H](N)CNC(=O)c1cc(O)ccc1O)C(C)C)C(=O)N[C@@H](Cc1ccccc1)[C@@H](O)C(=O)NC1(c2ccccc2)CCCCC1 | 86 | 43 | –
CC(C)[C@H](NC(=O)[C@@H](N)CNC(=O)c1cc(O)ccc1O)C(=O)N[C@@H](CC1CCCCC1)C(=O)N[C@@H](Cc1ccccc1)[C@@H](O)C(=O)N[C@H](C)c1ccccc1 | 88 | 51 | –
CC(C)C[C@H](NC(=O)[C@@H](NC(=O)[C@@H](N)CNC(=O)c1cc(O)ccc1O)C(C)C)C(=O)N[C@@H](Cc1ccccc1)[C@@H](O)C(=O)NC1(c2ccccc2)CCCC1 | 90 | 58 | –
CC(C)[C@H](NC(=O)[C@@H](N)CNC(=O)c1[nH]c(=O)[nH]c(=O)c1F)C(=O)N[C@@H](CC1CCCCC1)C(=O)N[C@@H](Cc1ccccc1)[C@@H](O)C(=O)NC1(c2ccccc2)CCCC1 | 98 | 84 | 29
CC(C)[C@H](NC(=O)[C@@H](N)CNC(=O)c1cc(O)ccc1O)C(=O)N[C@@H](CC1CCCCC1)C(=O)N[C@@H](Cc1ccccc1)[C@@H](O)C(=O)NC1(c2ccccc2)CCN(Cc2ccccc2)CC1 | 57 | – | –
CC(C)C[C@H](NC(=O)[C@@H](NC(=O)[C@@H](N)CNC(=O)c1[nH]c(=O)[nH]c(=O)c1F)C(C)C)C(=O)N[C@@H](Cc1ccccc1)[C@@H](O)C(=O)N[C@@H](C)c1ccccc1 | 99 | 83 | 20.4
CC(C)C[C@H](NC(=O)[C@@H](NC(=O)[C@@H](N)CNC(=O)c1[nH]c(=O)[nH]c(=O)c1F)C(C)C)C(=O)N[C@@H](Cc1ccccc1)[C@@H](O)C(=O)NC(C)(C)c1ccccc1 | 98 | 83 | 27
CC(C)C[C@H](NC(=O)[C@@H](NC(=O)[C@@H](N)CNC(=O)c1[nH]c(=O)[nH]c(=O)c1F)C(C)C)C(=O)N[C@@H](Cc1ccccc1)[C@@H](O)C(=O)NC1(c2ccccc2)CCN(Cc2ccccc2)CC1 | 93 | 59 | –
CC(C)C[C@H](NC(=O)[C@@H](NC(=O)[C@@H](N)CNC(=O)c1cc(O)ccc1O)C(C)C)C(=O)N[C@@H](Cc1ccccc1)[C@@H](O)C(=O)N[C@@H](C)c1ccccc1 | 88 | 47 | –
CC(C)[C@H](NC(=O)[C@@H](N)CNC(=O)c1cc(O)ccc1O)C(=O)N[C@@H](CC1CCCCC1)C(=O)N[C@@H](Cc1ccccc1)[C@@H](O)C(=O)NC1(c2ccccc2)CCCCC1 | 87 | 46 | –
CC(C)[C@H](NC(=O)[C@@H](N)CNC(=O)c1[nH]c(=O)[nH]c(=O)c1F)C(=O)N[C@@H](CC1CCCCC1)C(=O)N[C@@H](Cc1ccccc1)[C@@H](O)C(=O)NC1(c2ccccc2)CCCCC1 | 97 | 77 | 40.6
CC(C)[C@H](NC(=O)[C@@H](N)CNC(=O)c1[nH]c(=O)[nH]c(=O)c1F)C(=O)N[C@@H](CC1CCCCC1)C(=O)N[C@@H](Cc1ccccc1)[C@@H](O)C(=O)NC(C)(C)c1ccccc1 | 98 | 78 | 31.9
CC(C)[C@H](NC(=O)[C@@H](N)CNC(=O)c1cc(O)ccc1O)C(=O)N[C@@H](CC1CCCCC1)C(=O)N[C@@H](Cc1ccccc1)[C@@H](O)C(=O)N[C@@H](C)c1ccccc1 | 89 | 54 | –
CC(C)C[C@H](NC(=O)[C@@H](NC(=O)[C@@H](N)CNC(=O)c1cc(O)ccc1O)C(C)C)C(=O)N[C@@H](Cc1ccccc1)[C@@H](O)C(=O)N[C@H](C)c1ccccc1 | 87 | 44 | –
CC(C)[C@H](NC(=O)[C@@H](N)CNC(=O)c1[nH]c(=O)[nH]c(=O)c1F)C(=O)N[C@@H](CC1CCCCC1)C(=O)N[C@@H](Cc1ccccc1)[C@@H](O)C(=O)N[C@@H](C)c1ccccc1 | 98 | 80 | 24.2
CC(C)[C@H](NC(=O)[C@@H](N)CNC(=O)c1cc(O)ccc1O)C(=O)N[C@@H](CC1CCCCC1)C(=O)N[C@@H](Cc1ccccc1)[C@@H](O)C(=O)NC1(c2ccccc2)CCCC1 | 89 | 58 | –
CC(C)C[C@H](NC(=O)[C@@H](NC(=O)[C@@H](N)CNC(=O)c1[nH]c(=O)[nH]c(=O)c1F)C(C)C)C(=O)N[C@@H](Cc1ccccc1)[C@@H](O)C(=O)NC1(c2ccccc2)CCCC1 | 99 | 86 | 11.6
